Reference: article PMC9200134 (Chemical Science, 2022)

Legend:
[1] = at 3.3 μM; cited from earlier work
[2] = tested on: lung (A549) cancer cell line; experiment: SRB cytotoxicity assay in 2D monolayers, dark vs green light; format: cell-based, human; conditions: read-out: EC50 (cell growth inhibition); A549 2D, dark (0 J cm^−2)
Procedure, shortened: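 Cells were given test compound for 24 h. They were then irradiated (520 nm, 15 min, 21 mW cm−2, 19 J cm−2) or kept dark, and incubated a further 48 h. Cells were fixed in 10% TCA for 48 h at 4 °C and stained with 0.6% SRB. Absorbance was averaged over triplicate wells and viability taken relative to untreated wells. There were three biological replicates from different passages.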

[3] = tested on: wild type zebrafish embryos; conditions: intravenous or retro-orbital injection, embryo type not stated; cited from earlier work
[4] = reference value, aerated CD3OD; cited from earlier work

Structure (SMILES): N.N.[Cl][Pt][Cl] [Cisplatin]
- Platinum content in the nucleus [1]: 0.6 ng Pt/10^6 cells
- EC50 [2]: 3000 nM

Structure (SMILES): Cc1ccnc(-c2cc(C)ccn2)c1.Cc1ccnc(-c2cc(C)ccn2)c1.[Cl-].[Cl-].[Ru+2].c1csc(-c2ccc(-c3ccc(-c4nc5c6cccnc6c6ncccc6c5[nH]4)s3)s2)c1 [TLD-1433]
- MTD in zebrafish embryo [3]: 4.6 mM

Structure (SMILES): [Ru+2].c1ccc(-c2ccccn2)nc1.c1ccc(-c2ccccn2)nc1.c1ccc(-c2ccccn2)nc1 [[Ru(bpy)3]^2+]
- 1O2 generation quantum yield Φ^refΔ [4]: 0.73
